Measurements taken from ChEMBL document CHEMBL4819098, “Novel 1,2,4-triazine-quinoline hybrids: The privileged scaffolds as potent multi-target inhibitors of LPS-induced inflammatory response via dual COX-2 and 15-LOX inhibition” (Eur J Med Chem, 2021).

Key:
[1] = system: RAW264.7; assay: Potency index, ratio of celecoxib IC50 to test compound IC50 for inhibition of LPS-induced IL-6 production in mouse RAW264.7 cells preincubated for 2 hrs followed by LPS stimulation and measured after 20 hrs by ELISA; assay type: functional; conditions: time 22 hrs
[2] = system: RAW264.7; assay: Antioxidant activity in mouse RAW264.7 cells assessed as inhibition of LPS-induced intracellular ROS production preincubated for 2 hrs followed by LPS stimulation and measured after 20 hrs by DCFH-DA staining based fluorescence analysis; assay type: functional, cell-based
[3] = system: RAW264.7; assay: Inhibition of LPS-induced IL-6 production in mouse RAW264.7 cells preincubated for 2 hrs followed by LPS stimulation and measured after 20 hrs by ELISA; assay type: functional, cell-based
[4] = target: T1, Prostaglandin G/H synthase 2 (Homo sapiens, UniProt P35354); assay: Inhibition of human recombinant COX-2 using arachidonic acid as substrate preincubated with enzyme for 5 mins followed by substrate addition by colorimetric analysis
T1 sequence (P35354 whole entry): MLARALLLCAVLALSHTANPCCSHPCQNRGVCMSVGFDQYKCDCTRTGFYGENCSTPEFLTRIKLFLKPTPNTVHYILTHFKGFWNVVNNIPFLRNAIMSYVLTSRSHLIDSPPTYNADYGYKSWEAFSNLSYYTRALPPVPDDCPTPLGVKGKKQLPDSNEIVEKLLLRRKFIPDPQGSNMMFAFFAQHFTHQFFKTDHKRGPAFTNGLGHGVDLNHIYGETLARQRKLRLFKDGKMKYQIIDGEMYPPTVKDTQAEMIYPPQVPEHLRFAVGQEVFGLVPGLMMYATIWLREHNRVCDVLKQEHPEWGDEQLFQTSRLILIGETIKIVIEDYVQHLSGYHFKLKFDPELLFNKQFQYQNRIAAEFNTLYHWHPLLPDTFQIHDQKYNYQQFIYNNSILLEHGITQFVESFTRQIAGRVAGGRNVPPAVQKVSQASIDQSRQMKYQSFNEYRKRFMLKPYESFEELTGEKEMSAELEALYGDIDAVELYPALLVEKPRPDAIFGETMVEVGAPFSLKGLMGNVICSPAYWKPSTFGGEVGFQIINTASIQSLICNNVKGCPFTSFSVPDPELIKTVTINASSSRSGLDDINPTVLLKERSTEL

[5] = system: RAW264.7; assay: Potency index, ratio of diclofenac sodium IC50 to test compound IC50 for inhibition of LPS-induced IL-6 production in mouse RAW264.7 cells preincubated for 2 hrs followed by LPS stimulation and measured after 20 hrs by ELISA; assay type: functional; conditions: time 22 hrs
[6] = target: T2, Prostaglandin G/H synthase 1 (Ovis aries, UniProt P05979); assay: Inhibition of ovine COX-1 using arachidonic acid as substrate preincubated with enzyme for 5 mins followed by substrate addition by colorimetric analysis
T2 sequence (P05979 whole entry): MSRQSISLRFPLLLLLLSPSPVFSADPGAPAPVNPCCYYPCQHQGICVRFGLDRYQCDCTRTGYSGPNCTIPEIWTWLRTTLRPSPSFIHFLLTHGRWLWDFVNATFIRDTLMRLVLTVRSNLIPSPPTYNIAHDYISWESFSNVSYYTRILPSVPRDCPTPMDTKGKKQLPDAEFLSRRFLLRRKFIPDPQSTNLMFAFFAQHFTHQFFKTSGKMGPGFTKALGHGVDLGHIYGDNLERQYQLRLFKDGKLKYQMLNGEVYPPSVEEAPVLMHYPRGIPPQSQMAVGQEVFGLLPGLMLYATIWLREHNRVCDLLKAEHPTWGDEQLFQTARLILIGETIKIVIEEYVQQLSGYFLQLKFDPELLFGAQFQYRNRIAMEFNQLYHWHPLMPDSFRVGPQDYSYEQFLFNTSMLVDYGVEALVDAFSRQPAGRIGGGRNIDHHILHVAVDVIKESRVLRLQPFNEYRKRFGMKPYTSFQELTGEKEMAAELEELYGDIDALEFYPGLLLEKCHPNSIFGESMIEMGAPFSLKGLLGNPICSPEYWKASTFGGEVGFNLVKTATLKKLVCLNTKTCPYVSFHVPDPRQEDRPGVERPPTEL

[7] = target: T3, Prostaglandin G/H synthase 2 (Homo sapiens) (UniProt P35354); assay: Potency index, ratio of diclofenac sodium IC50 to test compound IC50 for human recombinant COX-2 using arachidonic acid as substrate preincubated with enzyme for 5 mins followed by substrate addition by colorimetric analysis
T3 sequence (whole entry): T1 sequence (P35354 whole entry)

[8] = system: RAW264.7; assay: Inhibition of LPS-induced TNFalpha production in mouse RAW264.7 cells preincubated for 2 hrs followed by LPS stimulation and measured after 20 hrs by ELISA; assay type: functional, cell-based
[9] = system: RAW264.7; assay: Cytotoxicity against mouse RAW264.7 cells assessed as reduction in cell viability by MTS assay; assay type: cell-based
Procedure, shortened: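 RAW 264.7 macrophage viability at the tested concentrations measured by MTS assay.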

[10] = Inhibition of soybean 15-LOX using arachidonic acid or linolenic acid as substrate in presence of hydrogen peroxide incubated for 5 mins by colorimetric analysis; design: species or system Glycine max
[11] = system: RAW264.7; assay: Inhibition of LPS-induced NO production in mouse RAW264.7 cells preincubated for 2 hrs followed by LPS stimulation and measured after 20 hrs by DAF-FM based fluorescence analysis; assay type: functional, cell-based
[12] = system: RAW264.7; assay: Inhibition of LPS-induced 15(S)-HETE production in mouse RAW264.7 cells preincubated for 2 hrs followed by LPS stimulation and measured after 20 hrs by ELISA; assay type: functional, cell-based
[13] = target: T2, Prostaglandin G/H synthase 1; assay: Inhibition of ovine COX-1
Procedure, shortened: (§1)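 Enzyme kit assay with ovine COX-1 and human recombinant COX-2. IC50 determined from three replicates. Selectivity index taken as IC50(COX-1)/IC50(COX-2).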

[14] = target: T1, Prostaglandin G/H synthase 2; assay: Inhibition of human recombinant COX-2; procedure, shortened: as §1
[15] = Inhibition of soybean 15-LOX; design: species or system Glycine max
Procedure, shortened: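 Soybean 15-LOX run with a lipoxygenase inhibitor screening kit according to the manufacturer's instructions. IC50 values reported.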

[16] = Selectivity index, ratio of IC50 for ovine COX-1 to IC50 for human recombinant COX-2; procedure, shortened: as §1
[17] = system: RAW264.7; assay: Potency index, ratio of celecoxib IC50 to test compound IC50 for inhibition of LPS-induced NO production in mouse RAW264.7 cells preincubated for 2 hrs followed by LPS stimulation and measured after 20 hrs by DAF-FM based fluorescence analysis; assay type: functional; conditions: time 22 hrs
[18] = system: RAW264.7; assay: Cytotoxicity against mouse RAW264.7 cells assessed as reduction in cell viability at 50 uM by MTS assay; assay type: cell-based; conditions: raw264.7, 50 µM
[19] = system: RAW264.7; assay: Potency index, ratio of diclofenac sodium IC50 to test compound IC50 for inhibition of LPS-induced NO production in mouse RAW264.7 cells preincubated for 2 hrs followed by LPS stimulation and measured after 20 hrs by DAF-FM based fluorescence analysis; assay type: functional; conditions: time 22 hrs
[20] = system: RAW264.7; assay: Potency index, ratio of diclofenac sodium IC50 to test compound IC50 for inhibition of LPS-induced TNFalpha production in mouse RAW264.7 cells preincubated for 2 hrs followed by LPS stimulation and measured after 20 hrs by ELISA; assay type: functional; conditions: time 22 hrs
[21] = system: RAW264.7; assay: Potency index, ratio of celecoxib IC50 to test compound IC50 for inhibition of LPS-induced TNFalpha production in mouse RAW264.7 cells preincubated for 2 hrs followed by LPS stimulation and measured after 20 hrs by ELISA; assay type: functional; conditions: time 22 hrs

Row | IC50 [2] | IC50 [3] | IC50 [4] | IC50 [6] | Ratio IC50 [7] | IC50 [8] | IC50 [10] | IC50 [11] | IC50 [12] | Ratio IC50 [16] | SMILES | Ratio IC50 [1] | Activity [9] | further results
1 | 4.52 µM | 5.54 µM | 0.097 µM | 9.7 µM | 8.7 | 2.61 µM | 2.18 µM | > 50 µM | 18.6 µM | – | COc1ccc2cc(/C=N/n3c(=S)[nH]nc(Cc4cc(OC)c(OC)c(OC)c4)c3=O)c(O)nc2c1 | 2 | Non-Toxic | Ratio IC50 [5]: 2.3
2 | – | – | – | – | – | – | – | – | – | – | O=C1N/C(=N\c2nnc(-c3ccc(O)cc3)s2)S/C1=C\c1ccccc1 | – | – | IC50 [13]: 4.66 µM; IC50 [14]: 0.085 µM; IC50 [15]: 5.74 µM
3 | 10.9 µM | 11.8 µM | 0.11 µM | 9 µM | 7.6 | 3.4 µM | 2.38 µM | 36.8 µM | 7.13 µM | 81.8 | Cc1ccc2nc(O)c(/C=N/n3c(=S)[nH]nc(Cc4cccs4)c3=O)cc2c1 | – | Non-Toxic | –
4 | 4.36 µM | 6.11 µM | 0.12 µM | 7.7 µM | 7 | 16 µM | 3.39 µM | 6.76 µM | 2.03 µM | 64.2 | COc1cc(Cc2n[nH]c(=S)n(/N=C/c3cc4ccc(OCc5ccccc5)cc4nc3Cl)c2=O)cc(OC)c1OC | 1.8 | Non-Toxic | Ratio IC50 [17]: 3; Ratio IC50 [5]: 2.1; Activity [18]: Toxic; Ratio IC50 [19]: 6
5 | > 50 µM | > 50 µM | 0.079 µM | 11.1 µM | – | > 50 µM | 2.13 µM | 9.37 µM | > 50 µM | 140 | O=c1c(Cc2cccs2)n[nH]c(=S)n1/N=C/c1cc2ccccc2nc1O | – | Non-Toxic | –
6 | 3.78 µM | 7.36 µM | 0.073 µM | 10.2 µM | 11.5 | 8.41 µM | 2.32 µM | 16.1 µM | 3.6 µM | 140 | COc1ccc2cc(/C=N/n3c(=S)[nH]nc(Cc4ccccc4)c3=O)c(O)nc2c1 | 1.5 | Non-Toxic | Activity [18]: Toxic
7 | 6.67 µM | – | 0.065 µM | 11.5 µM | 12.9 | – | 2.06 µM | 6.34 µM | 8.86 µM | 177 | COc1cc(Cc2n[nH]c(=S)n(/N=C/c3cc4cc(C)ccc4nc3O)c2=O)cc(OC)c1OC | – | Non-Toxic | Ratio IC50 [17]: 3; Ratio IC50 [19]: 6
8 | > 50 µM | > 50 µM | 0.085 µM | 10.3 µM | – | > 50 µM | 1.97 µM | > 50 µM | > 50 µM | 121 | COc1cc(Cc2n[nH]c(=S)n(/N=C/c3cc4cc(C)ccc4nc3O)c2=O)ccc1O | – | Non-Toxic | –
9 | – | – | – | – | – | – | – | – | – | – | COc1ccc(/C=C\C(=O)c2cc(-n3cc(CN4C(=O)C(=O)c5ccccc54)nn3)ccc2O)cc1 | – | – | IC50 [13]: 13.3 µM; IC50 [14]: 0.037 µM; IC50 [15]: 1.95 µM
10 | > 50 µM | > 50 µM | 0.06 µM | 11.8 µM | 14 | > 50 µM | 2.57 µM | > 50 µM | > 50 µM | 197 | COc1ccc2nc(O)c(/C=N/n3c(=S)[nH]nc(Cc4cc(OC)c(OC)c(OC)c4)c3=O)cc2c1 | – | Non-Toxic | –
11 | > 50 µM | > 50 µM | 0.054 µM | 11.3 µM | 15.6 | > 50 µM | 2.12 µM | > 50 µM | > 50 µM | 209 | O=c1c(Cc2ccccc2)n[nH]c(=S)n1/N=C/c1cc2ccccc2nc1O | – | Non-Toxic | –
12 | 7.31 µM | 13.5 µM | 0.28 µM | 5.9 µM | 3 | 30.3 µM | 2.66 µM | 33.5 µM | 21.3 µM | 21.1 | Cc1ccc2nc(O)c(/C=N/n3c(=S)[nH]nc(Cc4ccccc4)c3=O)cc2c1 | – | Non-Toxic | –
13 | 1.91 µM | 12.9 µM | 0.32 µM | 6.6 µM | 2.6 | 34.6 µM | 3.49 µM | > 50 µM | 0.42 µM | 20.6 | CC(C)Oc1ccc2nc(O)c(/C=N/n3c(=S)[nH]nc(Cc4ccccc4)c3=O)cc2c1 | – | Non-Toxic | –
14 | 3.95 µM | 5.98 µM | 0.068 µM | 10.5 µM | 12.4 | > 50 µM | 1.97 µM | 6.93 µM | 3.91 µM | 154 | COc1ccc2nc(O)c(/C=N/n3c(=S)[nH]nc(Cc4ccccc4)c3=O)cc2c1 | 1.9 | Non-Toxic | Ratio IC50 [17]: 3; Ratio IC50 [5]: 2.2; Ratio IC50 [19]: 6
15 | – | 3.99 µM | 0.16 µM | 8.3 µM | 5.3 | 0.4 µM | 1.86 µM | 25.8 µM | 1.46 µM | 51.9 | COc1cc(Cc2n[nH]c(=S)n(/N=C/c3cc4cccc(C)c4nc3Cl)c2=O)cc(OC)c1OC | 2.8 | Non-Toxic | Ratio IC50 [5]: 3.2; Ratio IC50 [20]: 25; Ratio IC50 [21]: 25
